According to ChEMBL document CHEMBL2321752, “A potent and highly efficacious Bcl-2/Bcl-xL inhibitor” (J Med Chem, 2013):
Activity calls are given as the source filed them. No cut-off for these calls is given here.

Assays:
[1] = biological target: Apoptosis regulator Bcl-2 (Homo sapiens, UniProt P10415); experiment: Binding affinity to BCL2 (unknown origin) after 2 hrs by fluorescence polarization assay
Summary of the method: (§1)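 Competitive FP binding assay. Preformed protein/fluorescent probe complexes were used at 1.5/1 nM for Bcl-2, 10/2 nM for Bcl-xL and 20/2 nM for Mcl-1. These were mixed with serially diluted inhibitor and shaken gently for 2 h at room temperature before millipolarization was read. IC50 came from nonlinear regression, and Ki was calculated from IC50.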

Bcl-2-like protein 1 = Bcl-2-like protein 1 (Homo sapiens, UniProt Q07817); experiment: Binding affinity to BCL-XL (unknown origin) after 2 hrs by fluorescence polarization assay; summary of the method: as §1
Bcl-2-like protein 1, sequence (Q07817 whole entry): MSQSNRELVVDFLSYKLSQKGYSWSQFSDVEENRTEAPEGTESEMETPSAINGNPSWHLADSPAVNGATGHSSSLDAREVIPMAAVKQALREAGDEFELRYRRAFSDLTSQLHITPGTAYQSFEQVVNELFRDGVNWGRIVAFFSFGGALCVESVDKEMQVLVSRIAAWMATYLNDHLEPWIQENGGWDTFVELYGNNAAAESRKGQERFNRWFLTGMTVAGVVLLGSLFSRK

[2] = Cytotoxicity against human NCI-H146 cells assessed as growth inhibition after 4 days by WST assay; format: functional, cell-based; details: NCI-H146, 96 h
NCI-H1963 = experiment: Cytotoxicity against human NCI-H1963 cells assessed as growth inhibition after 4 days by WST assay; format: functional, cell-based; details: NCI-H1963, 96 h
Summary of the method: (§2)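 Human small-cell lung cancer line from ATCC, kept in RPMI-1640 with 10% FBS. Cells were exposed to serial compound concentrations for 4 days. WST-8 dye was then added for a further 1–2 h and absorbance read at 450 nm. IC50 was derived from absorbance of treated versus untreated cells. At least three independent experiments per cell line; standard deviation reported.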

NCI-H1417 = experiment: Cytotoxicity against human NCI-H1417 cells assessed as growth inhibition after 4 days by WST assay; format: functional, cell-based; details: NCI-H1417, 96 h; summary of the method: as §2
NCI-H187 = experiment: Cytotoxicity against human NCI-H187 cells assessed as growth inhibition after 4 days by WST assay; format: functional, cell-based; details: NCI-H187, 96 h; summary of the method: as §2
Mus musculus [3] = experiment: Toxicity in SCID mouse assessed as weight loss at 25 mg/kg, iv administered 5 days per week for 2 weeks relative to control; format: organism-based; parameters: dose 25 mg/kg, route intravenous; details: in vivo
Summary of the method: (§3)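 Tolerability run in non-tumor-bearing SCID mice. Compound given intravenously at 15 or 25 mg/kg, daily, 5 days a week for 2 weeks. Weight loss and other signs of toxicity were followed during and after treatment, and the maximum tolerated dose was set from weight loss.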

NCI-H146 [4] = experiment: Antitumor activity against human NCI-H146 cells xenografted in SCID mouse assessed as tumor regression at 15 mg/kg, iv administered 5 days per week for 2 weeks; format: functional, organism-based; parameters: dose 15 mg/kg
Summary of the method: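 H146 cells (5×10^6, with Matrigel) implanted subcutaneously on the dorsal side of SCID mice, one tumor per mouse. Mice with tumors of 100–150 mm³ were randomized into groups of 8, mean volume 126 mm³. Vehicle or compound given intravenously at 15 mg/kg, daily, 5 days/week for 2 weeks. Tumor volume was followed over time.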

[5] = biological target: Induced myeloid leukemia cell differentiation protein Mcl-1 (Homo sapiens, UniProt Q07820); experiment: Binding affinity to MCL1 (unknown origin) after 2 hrs by fluorescence polarization assay; summary of the method: as §1
Induced myeloid leukemia cell differentiation protein Mcl-1, sequence (Q07820 whole entry): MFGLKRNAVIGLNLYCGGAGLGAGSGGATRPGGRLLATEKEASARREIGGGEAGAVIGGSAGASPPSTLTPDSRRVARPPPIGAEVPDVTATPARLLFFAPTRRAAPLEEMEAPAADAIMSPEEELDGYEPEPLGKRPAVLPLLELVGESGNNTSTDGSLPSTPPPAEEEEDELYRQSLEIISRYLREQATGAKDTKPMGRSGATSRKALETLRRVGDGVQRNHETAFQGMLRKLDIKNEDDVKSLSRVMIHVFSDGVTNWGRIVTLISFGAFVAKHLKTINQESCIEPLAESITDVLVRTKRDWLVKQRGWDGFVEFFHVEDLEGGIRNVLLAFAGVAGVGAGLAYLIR

[6] = Toxicity in iv dosed SCID mouse assessed as weight loss administered 5 days per week for 2 weeks; format: organism-based; details: in vivo
Summary of the method: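 Maximum tolerated dose study in SCID mice. Compound was given intravenously at 15 or 25 mg/kg, daily, 5 days a week for 2 weeks. Body weight loss and other signs of toxicity were monitored during and after treatment.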

NCI-H146 [7] = experiment: Induction of apoptosis in human NCI-H146 cells xenografted in SCID mouse assessed as increase in PARP cleavage at 15 mg/kg, iv after 3 to 6 hrs by Western blotting analysis; format: functional, organism-based; parameters: dose 15 mg/kg
Summary of the method: (§4)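 SCID mice bearing subcutaneous H146 xenografts of about 100 mm³ got a single intravenous dose of 15 mg/kg or vehicle. Tumors were harvested at 3, 6 or 24 h. Western blot then measured total and cleaved PARP and caspase-3.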

NCI-H146 [8] = experiment: Induction of apoptosis in human NCI-H146 cells xenografted in SCID mouse assessed as increase in caspase-3 cleavage at 15 mg/kg, iv after 3 to 6 hrs by Western blotting analysis; format: functional, organism-based; parameters: dose 15 mg/kg; summary of the method: as §4
Mus musculus [9] = experiment: Toxicity in SCID mouse 15 mg/kg, iv administered 5 days per week for 2 weeks; format: organism-based; parameters: dose 15 mg/kg, route intravenous; details: in vivo; summary of the method: as §3
Mus musculus [10] = experiment: Toxicity in SCID mouse assessed as weight loss at 15 mg/kg, iv administered 5 days per week for 2 weeks relative to control; format: organism-based; parameters: dose 15 mg/kg, route intravenous; details: in vivo; summary of the method: as §3

Apoptosis regulator Bcl-2, sequence (P10415 whole entry): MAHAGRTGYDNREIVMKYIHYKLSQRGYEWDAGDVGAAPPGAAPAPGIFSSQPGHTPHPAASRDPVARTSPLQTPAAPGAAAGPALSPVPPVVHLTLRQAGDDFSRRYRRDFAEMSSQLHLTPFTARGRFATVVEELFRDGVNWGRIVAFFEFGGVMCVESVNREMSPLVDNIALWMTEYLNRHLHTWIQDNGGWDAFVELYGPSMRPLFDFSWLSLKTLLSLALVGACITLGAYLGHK

| IC50 [1] | IC50 (Bcl-2-like protein 1) | Structure (SMILES) | IC50 [2] | other results |
| --- | --- | --- | --- | --- |
| 0.002 µM |  | CCn1c(C)c(C(=O)O)c(-c2cccc(N3CCN(c4ccc(NS(=O)(=O)c5ccc(N[C@H](CCN(C)C)CSc6ccccc6)c([N+](=O)[O-])c5)cc4)CC3)c2)c1-c1ccc(Cl)cc1 |  |  |
| 0.271 µM | 0.013 µM | Cc1c(C(F)(F)F)c(-c2cccc(N3CCN(c4ccc(NS(=O)(=O)c5ccc(N[C@H](CCN(C)C)CSc6ccccc6)c([N+](=O)[O-])c5)cc4)CC3)c2)c(-c2ccc(Cl)cc2)n1C | > 1 µM |  |
| 0.26 µM | 0.012 µM | Cc1c(Cl)c(-c2cccc(N3CCN(c4ccc(NS(=O)(=O)c5ccc(N[C@H](CCN(C)C)CSc6ccccc6)c([N+](=O)[O-])c5)cc4)CC3)c2)c(-c2ccc(Cl)cc2)n1C | > 1 µM |  |
|  |  | Cc1cc(-c2cccc(N3CCN(c4ccc(NS(=O)(=O)c5ccc(N[C@H](CCN(C)C)CSc6ccccc6)c([N+](=O)[O-])c5)cc4)CC3)c2)c(-c2ccc(Cl)cc2)n1C | > 10 µM |  |
|  |  | CC1(C)CCC(c2ccc(Cl)cc2)=C(CN2CCN(c3ccc(C(=O)NS(=O)(=O)c4ccc(N[C@H](CCN5CCOCC5)CSc5ccccc5)c(S(=O)(=O)C(F)(F)F)c4)cc3)CC2)C1 [NAVITOCLAX] |  | IC50 (NCI-H1963): 0.0266 µM; IC50 (NCI-H1417): 0.0542 µM; IC50 (NCI-H187): 0.0384 µM |
| 0.0038 µM | 0.0083 µM | CN(C)CC[C@H](CSc1ccccc1)Nc1ccc(S(=O)(=O)Nc2ccc(N3CCN(c4cccc(-c5c(C(=O)NS(C)(=O)=O)ncn5-c5ccc(Cl)cc5)c4)CC3)cc2)cc1[N+](=O)[O-] | > 1 µM |  |
| 0.0037 µM | 0.0059 µM | CN(C)CC[C@H](CSc1ccccc1)Nc1ccc(S(=O)(=O)Nc2ccc(N3CCN(c4cccc(-c5c(-c6ccc(Cl)cc6)nn(C)c5C(=O)O)c4)CC3)cc2)cc1[N+](=O)[O-] | 0.541 µM |  |
| 0.0071 µM | 0.0061 µM | CN(C)CC[C@H](CSc1ccccc1)Nc1ccc(S(=O)(=O)Nc2ccc(N3CCN(c4cccc(-c5c(C(=O)O)nn(C)c5-c5ccc(Cl)cc5)c4)CC3)cc2)cc1[N+](=O)[O-] | > 1 µM |  |
| 0.0054 µM | 0.005 µM | CN(C)CC[C@H](CSc1ccccc1)Nc1ccc(S(=O)(=O)Nc2ccc(N3CCN(c4cccc(-c5c(C(=O)NS(C)(=O)=O)cnn5-c5ccc(Cl)cc5)c4)CC3)cc2)cc1[N+](=O)[O-] | > 1 µM |  |
| 0.019 µM | 0.014 µM | Cc1c(C(N)=O)c(-c2cccc(N3CCN(c4ccc(NS(=O)(=O)c5ccc(N[C@H](CCN(C)C)CSc6ccccc6)c([N+](=O)[O-])c5)cc4)CC3)c2)c(-c2ccc(Cl)cc2)n1C | 0.245 µM |  |
| 0.0015 µM | 0.0047 µM | CN(C)CC[C@H](CSc1ccccc1)Nc1ccc(S(=O)(=O)Nc2ccc(N3CCN(c4cccc(-c5c(C(=O)O)c(Cl)n(C)c5-c5ccc(Cl)cc5)c4)CC3)cc2)cc1[N+](=O)[O-] | 0.1 µM |  |
| 0.0011 µM | 0.006 µM | CN(C)CC[C@H](CSc1ccccc1)Nc1ccc(S(=O)(=O)Nc2ccc(N3CCN(c4cccc(-c5c(C(=O)O)c(C(F)(F)F)n(C)c5-c5ccc(Cl)cc5)c4)CC3)cc2)cc1[N+](=O)[O-] | 0.496 µM |  |
| 0.046 µM | 0.018 µM | CN(C)CC[C@H](CSc1ccccc1)Nc1ccc(S(=O)(=O)Nc2ccc(N3CCN(c4cccc(-c5cncn5-c5ccc(Cl)cc5)c4)CC3)cc2)cc1[N+](=O)[O-] | > 10 µM |  |
| 0.0013 µM |  | Cc1c(C(=O)O)c(-c2cccc(N3CCN(c4ccc(NS(=O)(=O)c5ccc(N[C@H](CCN(C)C)CSc6ccccc6)c([N+](=O)[O-])c5)cc4)CC3)c2)c(-c2ccc(Cl)cc2)n1C |  |  |
| 0.0009 µM |  | Cc1c(C(=O)NS(C)(=O)=O)c(-c2cccc(N3CCN(c4ccc(NS(=O)(=O)c5ccc(N[C@H](CCN(C)C)CSc6ccccc6)c([N+](=O)[O-])c5)cc4)CC3)c2)c(-c2ccc(Cl)cc2)n1C | 0.038 µM |  |
|  |  | CN(C)CC[C@H](CSc1ccccc1)Nc1ccc(S(=O)(=O)NC(=O)c2ccc(N3CCN(Cc4ccccc4-c4ccc(Cl)cc4)CC3)cc2)cc1[N+](=O)[O-] [ABT 737] |  | IC50 (NCI-H1963): 0.054 µM; IC50 (NCI-H1417): 0.173 µM; IC50 (NCI-H187): 0.138 µM |
| 0.35 µM | 0.022 µM | CN(C)CC[C@H](CSc1ccccc1)Nc1ccc(S(=O)(=O)Nc2ccc(N3CCN(c4cccc(-c5cnoc5-c5ccc(Cl)cc5)c4)CC3)cc2)cc1[N+](=O)[O-] | > 10 µM |  |
| 0.0056 µM | 0.0094 µM | Cc1c(C(=O)N2CC(C)(O)C2)c(-c2cccc(N3CCN(c4ccc(NS(=O)(=O)c5ccc(N[C@H](CCN(C)C)CSc6ccccc6)c([N+](=O)[O-])c5)cc4)CC3)c2)c(-c2ccc(Cl)cc2)n1C | 0.066 µM |  |
| 0.21 µM | 0.015 µM | CN(C)CC[C@H](CSc1ccccc1)Nc1ccc(S(=O)(=O)Nc2ccc(N3CCN(c4cccc(-c5cnn(C)c5-c5ccc(Cl)cc5)c4)CC3)cc2)cc1[N+](=O)[O-] | > 10 µM |  |
| 0.01 µM | 0.0082 µM | CCCn1c(C)c(C(=O)O)c(-c2cccc(N3CCN(c4ccc(NS(=O)(=O)c5ccc(N[C@H](CCN(C)C)CSc6ccccc6)c([N+](=O)[O-])c5)cc4)CC3)c2)c1-c1ccc(Cl)cc1 | 0.042 µM |  |
| 0.0075 µM | 0.015 µM | Cc1c(C(=O)N[C@H]2C[C@@](C)(O)C2)c(-c2cccc(N3CCN(c4ccc(NS(=O)(=O)c5ccc(N[C@H](CCN(C)C)CSc6ccccc6)c([N+](=O)[O-])c5)cc4)CC3)c2)c(-c2ccc(Cl)cc2)n1C | 0.012 µM |  |
| 0.023 µM | 0.016 µM | CCCCn1c(C)c(C(=O)O)c(-c2cccc(N3CCN(c4ccc(NS(=O)(=O)c5ccc(N[C@H](CCN(C)C)CSc6ccccc6)c([N+](=O)[O-])c5)cc4)CC3)c2)c1-c1ccc(Cl)cc1 | 0.067 µM |  |
| 0.0038 µM | 0.0047 µM | Cc1oc(-c2ccc(Cl)cc2)c(-c2cccc(N3CCN(c4ccc(NS(=O)(=O)c5ccc(N[C@H](CCN(C)C)CSc6ccccc6)c([N+](=O)[O-])c5)cc4)CC3)c2)c1C(=O)O | 0.199 µM |  |
| 0.14 µM | 0.026 µM | CN(C)CC[C@H](CSc1ccccc1)Nc1ccc(S(=O)(=O)Nc2ccc(N3CCN(c4cccc(-c5cn(C)nc5-c5ccc(Cl)cc5)c4)CC3)cc2)cc1[N+](=O)[O-] | > 10 µM |  |
| 0.11 µM | 0.032 µM | CN(C)CC[C@H](CSc1ccccc1)Nc1ccc(S(=O)(=O)Nc2ccc(N3CCN(c4cccc(-c5ccnn5-c5ccc(Cl)cc5)c4)CC3)cc2)cc1[N+](=O)[O-] | > 10 µM |  |
| 0.017 µM | 0.0045 µM | Cc1c(C#N)c(-c2cccc(N3CCN(c4ccc(NS(=O)(=O)c5ccc(N[C@H](CCN(C)C)CSc6ccccc6)c([N+](=O)[O-])c5)cc4)CC3)c2)c(-c2ccc(Cl)cc2)n1C | 0.491 µM |  |

| Structure (SMILES) | IC50 [1] | IC50 (Bcl-2-like protein 1) | IC50 [2] | other results |
| --- | --- | --- | --- | --- |
| CCn1c(C)c(C(=O)NS(C)(=O)=O)c(-c2cccc(N3CCN(c4ccc(NS(=O)(=O)c5ccc(N[C@H](CCN(C)C)CSc6ccccc6)c([N+](=O)[O-])c5)cc4)CC3)c2)c1-c1ccc(Cl)cc1 | 0.0018 µM | 0.007 µM | 0.0048 µM | Activity (Mus musculus [3]): 10%; IC50 (NCI-H1963): 0.0082 µM; Activity (NCI-H146 [4]): Active; IC50 [5]: > 2 µM; IC50 (NCI-H1417): 0.0111 µM; MTD at 2 weeks [6]: 15 mg/kg; IC50 (NCI-H187): 0.0079 µM; Activity (NCI-H146 [7]): Active; Activity (NCI-H146 [8]): Active; Activity (Mus musculus [9]): Non-toxic; Activity (Mus musculus [10]): < 5% |
